# ALR inh: human ALR oxidase inhibition via reduced H2O2; purified ALR, DTT oxidation, H2O2 HRP-luminol luminescence; P55789; 3.8% of 290,000 active; inhibition, % (test concentration not listed);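 active = mean replicate inhibition above about 79%, with every replicate also reaching it, limit read from the data; inconclusive = only one of the two criteria met; inactive = mean below limit and not every replicate reaching it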
# Target sequence (P55789 whole entry, looked up): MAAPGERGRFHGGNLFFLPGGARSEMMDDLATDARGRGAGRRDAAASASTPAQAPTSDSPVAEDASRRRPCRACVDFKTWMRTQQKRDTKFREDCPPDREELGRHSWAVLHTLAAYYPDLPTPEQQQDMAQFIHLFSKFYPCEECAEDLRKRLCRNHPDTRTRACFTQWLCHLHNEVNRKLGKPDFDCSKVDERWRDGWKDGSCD
# NALP1 inh: NALP1 inhibition; S. cerevisiae NALP1/ASC/caspase-1 growth, X-gal OD620, 72 h; inhibition, % at 10 µM; 0.61% of 280,000 active; AID 2071; in the data active = inhibition mostly above about 24%, no sharp cut-off; inactive = mostly below about 32%
# NALP3 yeast inh: inhibitors of NALP3 inflammasome in yeast; inhibition, % at 10 µM; 0.39% of 330,000 active; Yeast reconstituted NLRP3/ASC/caspase-1, beta-gal luminescence, 24 h;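 active = inhibition of 50% or more; inactive = inhibition below 50%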
# Arrestin-AP2 inh: inhibitors of human beta-arrestin and AP2 interaction; 0.31% of 340,000 active; inhibition, % at 10 µM; AID 504490; FITC-arrestin peptide / GST-AP2 beads, flow cytometry; AP2 beta2 appendage carries R879A mutation;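 active = inhibition above a set limit, near 3 SD of compounds lacking own fluorescence, cut at about 54% in these data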
#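 System: GST-tagged AP2 beta2-adaptin appendage (R879A) on 4 µm glutathione beads / Reagent: FITC-arrestin peptide, 50 nM / Detection: HyperCyt-sampled flow cytometry, FL1 channel, ex 488/em 535 nm / Timing: 12 min plus 1 h, RT / Buffer or medium: PBS plus Tween 20 (0.05%) and BSA (0.1%)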
# PolyA inh: inhibitors of polyadenylation in S. cerevisiae | S. cerevisiae SKY197-pL101 polyadenylation reporter, beta-gal luminescence; efflux-impaired pdr1/pdr3 knockout yeast; score 100 = 6 SD above DMSO | activity score, % at 12 µM | 0.02% of 300,000 active | AID 1875;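 active = lowest replicate activity score at least 50, where 100 means six control SD above control mean; inconclusive = lowest score under 50 but half or more replicates reach 50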;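 note: yeast exposed to compound for 9 h at 30 °C; higher score means more reporter readthrough which indicates perturbed polyadenylation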
# Pemphigus Ab inh: human desmoglein-3 autoantibody binding inhibition | P32926 | DSG3-coupled beads, scFv-anti-DSG3-GFP binding, flow cytometry; active compounds read low | binding (percent of control), % at 10 µM | 0.48% of 310,000 active | AID 588358;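 active = binding more than 3 SD below its plate's average and above zero; inconclusive = below that plate limit but binding exactly zero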;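 note: hits lower antibody fragment binding to DSG3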
# A number is an active result; – = inactive; ? = inconclusive; · = no result shown. Hits are enriched below; roughly 4.6% of the tested compounds scored in any of these assays.
SMILES,ALR inh,NALP1 inh,NALP3 yeast inh,Arrestin-AP2 inh,PolyA inh,Pemphigus Ab inh
COc1cccc(C2c3[nH]c4ccccc4c3C[C@H]3C(=O)N(c4ccccc4C(=O)N4CCCC4C(=O)O)C(=O)N23)c1 (stereo not given in full),97,–,–,–,–,–
CCc1cccc(C)c1NC(=O)COC(=O)CSCc1ccccc1,–,·,–,–,·,–
Cc1nc(C(=O)O)cc([N+](=O)[O-])c1C,·,·,·,·,·,–
O=C(NCc1nnc(SCC(=O)N2CCOCC2)o1)c1c(F)cccc1Cl,–,–,–,–,–,–
COc1ccc(CNC(=O)COC(=O)c2ccc(Br)o2)cc1,–,·,–,–,·,–
COCCN(C(=O)c1cc(-c2ccco2)nc2ccccc12)c1c(N)n(Cc2ccccc2)c(=O)[nH]c1=O,–,·,–,–,·,–
O=C(O)c1c(Cl)c(Cl)c(Cl)c(Cl)c1C(=O)OCC1CCCO1 (stereo not given),·,·,·,·,·,–
COc1ccc(CCNC(=O)CS(=O)Cc2nc(-c3ccccc3F)oc2C)cc1OC (stereo not given),99,–,–,–,–,–
CC(C)(C)C(=O)COC(=O)c1ccc(O)cc1,–,–,–,–,–,–
NC1=NC[C@H](Cc2ccc(O)cc2)N1CCCCC1CCCCC1,76.5,·,–,–,–,–
CN(C)c1ccc(N=Nc2ccc(S(=O)(=O)O)cc2)c2ccccc12,98.8,–,–,–,–,–
COc1ccc(N2CCN(CCCNC(=O)C3CCCN(S(=O)(=O)c4cnc[nH]4)C3)CC2)cc1 (stereo not given),87,·,–,–,–,–
O=C(Sc1nnc(-c2ccccc2)o1)N1c2ccccc2Sc2ccccc21,93,–,–,–,–,–
O=C(O)c1cc(N/N=C/C=C/c2ccccc2[N+](=O)[O-])ccc1Cl,99,–,–,–,–,–
COc1cc(NC(=O)c2ccc3c(SCC(=O)O)c4c(nc3c2)CCC4)cc(OC)c1OC,–,–,–,–,–,–
CC(/C=N/n1c(-c2ccco2)n[nH]c1=S)=C\c1ccco1,–,–,–,–,–,–
CC1Cc2ccccc2N1S(=O)(=O)c1cccc(C(=O)Nc2cccnc2)c1 (stereo not given),–,·,–,–,–,–
CCC/C(O)=C1\C(=O)CCCC1=NCCc1c(C)[nH]c2ccc(OC)cc12,–,19.0,–,–,–,–
O=C(CSc1c2c(nc3ccccc13)CCC2)N1CCCC1,98,–,–,–,–,–
CCCC(=O)Nc1cc(C)cn(Cc2c(F)cccc2Cl)c1=O,–,–,–,–,–,–
CCCCCC(=O)N1C[C@H](n2cc(COC(=O)c3ccccc3)nn2)[C@@H](O)C[C@@H]1c1ccc(OC)cc1,·,·,·,·,·,–
CCn1c(CC(=O)Nc2ccccc2Cl)nnc1SCC(=O)NC1CCCC1,–,–,–,–,–,85.7
COCCCn1c(=O)c2ccccc2n(CC(=O)NC2CCCCC2)c1=O,–,–,–,–,–,–
O=C(O)c1ccc(N(c2ccccc2)c2ccccc2)cc1,99,–,–,–,·,–
Nc1nonc1-n1nnc(C(=O)N/N=C/c2ccc(OCc3ccccc3F)cc2)c1CN1CCCCC1,–,–,–,–,–,-3.4
SMILES,ALR inh,NALP1 inh,NALP3 yeast inh,Arrestin-AP2 inh,PolyA inh,Pemphigus Ab inh
Cc1cccc(N2CSC3=C(C#N)C(c4ccc(C)o4)CC(=O)N3C2)c1 (stereo not given),99,–,–,·,–,·
CCOC(=O)c1c(C)[nH]c(C)c1C(=O)COC(=O)c1nc2nccc(C)n2n1,·,–,–,–,–,–
O=C(O)/C=C\C(=O)Nc1ccccc1C#Cc1ccc(Br)cc1,98,–,–,–,–,–
Cc1cccc(OCCC(=O)Nc2ccc(Cl)cc2F)c1,–,–,–,–,–,–
O=C(O)c1cc(N/N=C/c2ccc(N3CCOCC3)cc2)ccc1Cl,97,·,–,–,–,–
Cc1ccc(S(=O)(=O)Nc2c(C(=O)O)[nH]c3ccccc23)cc1C,98.1,–,–,–,–,–
CCN(CC)CCCN(C(=O)c1ccco1)c1nc(-c2ccc(C)cc2)cs1,–,–,–,–,–,·
CS(=O)(=O)N1CCc2cc(C(=O)Nc3ccc(O)cc3)ccc21,99,–,–,–,–,–
COc1cccc(Nc2nc3cc(C)ccc3cc2C)c1,·,·,·,·,·,–
Cc1occc1C(=O)N1CCCC(Nc2ccc(C(C)C)cc2)C1 (stereo not given),98.7,–,–,–,–,–
CC(C)Cn1c(=S)[nH]c2ccccc2c1=O,–,–,–,–,–,–
Cc1ccc2nccc(C(=O)N3CCCC(Nc4ccc(F)cc4)C3)c2c1 (stereo not given),98.4,–,–,–,–,–
CC(C)c1ccc(NC2CCCN(C(=O)CN3CCCC3=O)C2)cc1 (stereo not given),82.3,–,–,–,–,·
Cc1ccc(C)c(CNc2ccc(S(=O)(=O)N3CCCCC3)cc2)c1,–,·,–,–,·,·
c1ccc(NCCCNc2ccccc2)cc1,98,–,–,–,–,–
CCCCn1c(NC(C)CC)nc2c1c(=O)[nH]c(=O)n2C (stereo not given),92,–,–,–,–,–
Cc1ccc(C2Nc3ccccc3NC3=C2C(=O)CC(C)(C)C3)c(O)c1 (stereo not given),–,–,–,–,–,–
O=[N+]([O-])c1ccccc1-c1cc(-c2cc(Cl)ccc2O)n[nH]1,99,–,·,–,–,–
Cc1[nH]c2ccc(C(=O)OCC(=O)NC3(C#N)CCCCC3)cc2c1C,–,·,–,–,–,–
COc1cc(/C=N/NC(=S)NCCN2CCOCC2)ccc1O,99,–,–,–,–,–
CS(=O)(=O)N1CCN(c2ccc(NC(=O)C(c3ccccc3)c3ccccc3)cc2)CC1,–,–,–,–,–,–
CCN1CCN(Cc2ccc(NC(=O)Nc3ccccc3)cc2)CC1,–,–,–,–,–,–
NC(=O)C1CCCCc2c1[nH]c1ccc(Cl)cc21 (stereo not given),98,–,–,–,–,–
CCOCCCNC(=O)c1ccc(OC2CCN(C(C)=O)CC2)c(OC)c1,–,·,–,–,–,–
O=C(Nc1ccccc1C(=O)N1CCOCC1)c1ccc(Br)cc1,–,–,–,–,–,–
COCCn1c(=NC(=O)CSCC(=O)Nc2cc(C)on2)sc2cc(C(=O)OC)ccc21,92,–,–,–,–,–
COc1ccc2nc(NC(=O)CSc3n[nH]c(N)n3)sc2c1,90.3,·,–,–,–,–
O=C(NCCCN1CCOCC1)c1ccc2c(c1)N(Cc1ccccc1F)C(=O)c1ccccc1S2=O (stereo not given),–,–,–,–,–,·
O=C(CSc1ccccn1)N1CCCC(Nc2ccc(F)c(F)c2)C1 (stereo not given),–,–,–,–,–,–

# Screening data from PubChem.
